The assay is described as follows: Antiprion activity against mouse prion protein RML infected mouse ScN2a cells assessed as reduction in proteinase K-resistant PrPSc level incubated for 5 days followed by proteinase K digestion by Western blot method. The settings on record: 120 h. Put shortly: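 RML-infected ScN2a cells were treated with 0.1, 1 and 10 μM for 5 days, with DMSO ≤0.1% final. Lysates (500 μg protein) were digested with 10 μg PK for 1 h at 37 °C, stopped with 2 mM PMSF and ultracentrifuged. Pellets were run on SDS-PAGE and immunoblotted with anti-PrP Fab W226, with ECL detection. Densitometry gave PK-resistant PrPSc over total PrP, with untreated set to 100%. Three independent experiments.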

In the case of `Cc1ccnc(Nc2nc(-c3cc(-c4ccc(Cl)cc4)no3)cs2)c1`, the EC50 by setting is: (read-out: EC50) 0.85 µM; (read-out: pEC50 (converted)) 0.851 µM.

Take `O=C(Nc1nc(-c2ccc(-c3ccncc3)cc2)cs1)C1CC1`: the EC50 is 0.173 µM (read-out: EC50) and 0.174 µM (read-out: pEC50 (converted)).

As to `Cc1cccc(Nc2nc(-c3ccc(-c4ccnn4C)cc3)cs2)n1`, the EC50 was 0.089 µM (read-out: EC50) and 0.0891 µM (read-out: pEC50 (converted)).

On to `Cc1cc(-c2ccc(-c3csc(Nc4cccc(C)n4)n3)cc2)ccn1`, for which the EC50 is, setting by setting: (read-out: EC50) 0.4 µM; (read-out: pEC50 (converted)) 0.398 µM.

As to `COc1ccnc(Nc2nc(-c3cc(-c4ccccc4)no3)cs2)c1`, the EC50 (read-out: EC50) amounted to 0.25 µM and the EC50 (read-out: pEC50 (converted)) is 0.251 µM.

As for `Cc1ccc(Nc2nc(-c3ccc(-c4ccccn4)s3)cs2)nc1`, the EC50 by setting is: (read-out: EC50) 1.23 µM; (read-out: pEC50 (converted)) 1.23 µM.

`COc1ccc(-c2csc(Nc3ccc4ccccc4n3)n2)cc1OC`: the EC50 by setting is: (read-out: EC50) 0.43 µM; (read-out: pEC50 (converted)) 0.427 µM.

Regarding `COCCOc1ccc(-c2ccc(-c3csc(Nc4cccc(C)n4)n3)cc2)cn1`, the EC50 (read-out: EC50) was determined as 0.137 µM and the EC50 (read-out: pEC50 (converted)) is 0.138 µM.

`COc1ccc(-c2csc(Nc3cc(C)ccn3)n2)cc1OC`: the EC50 (read-out: EC50) came out at 1 µM and the EC50 (read-out: pEC50 (converted)) is 1 µM.

With `Cc1cccc(Nc2nc(-c3ccc(N4CCN(C)CC4)cc3)cs2)n1`, the EC50 is 0.84 µM (read-out: EC50) and 0.832 µM (read-out: pEC50 (converted)).

Regarding `CN1CCN(c2cc(-c3ccc(-c4csc(NC(=O)C5CC5)n4)cc3)ccn2)CC1`, the EC50 was 0.682 µM (read-out: EC50) and 0.676 µM (read-out: pEC50 (converted)).

Regarding `COCCOc1cc(-c2ccc(-c3csc(Nc4cccc(C)n4)n3)cc2)ccn1`, the EC50 was 0.153 µM (read-out: EC50) and 0.155 µM (read-out: pEC50 (converted)).

Turning to `COc1ccc(-c2csc(Nc3ncccn3)n2)cc1OC`, the EC50 reads like this: (read-out: EC50) 3.94 µM; (read-out: pEC50 (converted)) 3.98 µM.

For the compound `Cc1cccc(Nc2nc(-c3ccc(N4CCOCC4)cc3)cs2)n1`, the EC50 by setting is: (read-out: EC50) 0.051 µM; (read-out: pEC50 (converted)) 0.0513 µM.

`COc1ccc(-c2csc(N(C)c3ccc4ccccc4n3)n2)cc1OC`: the EC50 is, setting by setting: (read-out: EC50) 0.14 µM; (read-out: pEC50 (converted)) 0.141 µM.

Regarding `Cc1cccc(Nc2nc(-c3ccc(-c4ccncc4C)cc3)cs2)n1`, the EC50 was 0.618 µM (read-out: EC50) and 0.617 µM (read-out: pEC50 (converted)).

For `COc1ccc(-c2csc(Nc3cnccn3)n2)cc1OC`, the EC50 is 15.6 µM (read-out: EC50) and 15.5 µM (read-out: pEC50 (converted)).

In the case of `c1ccc(-c2csc(Nc3ccc4ccccc4n3)n2)cc1`, the EC50 reads like this: (read-out: EC50) 3.08 µM; (read-out: pEC50 (converted)) 3.09 µM.

`Cc1cccc(Nc2nc(-c3ccc(-c4c(C)noc4C)cc3)cs2)n1`: the EC50 is, setting by setting: (read-out: EC50) 2.13 µM; (read-out: pEC50 (converted)) 2.14 µM.

Take `Cc1cccc(Nc2nc(-c3ccc(-c4ccc(N5CCN(C)CC5)nc4)cc3)cs2)n1`: the EC50 reads like this: (read-out: EC50) 0.096 µM; (read-out: pEC50 (converted)) 0.0955 µM.

As to `Cc1ccnc(Nc2nc(-c3ccncc3)cs2)c1`, the EC50 (read-out: EC50) was 4.95 µM and the EC50 (read-out: pEC50 (converted)) is 5.01 µM.

Turning to `Cc1cccc(Nc2nc(-c3ccc(-c4ccccc4)cc3)cs2)n1`, the EC50 (read-out: EC50) worked out at 2.29 µM and the EC50 (read-out: pEC50 (converted)) was 1.26 µM.

On to `Cc1cccc(Nc2nc(-c3ccc(-c4cccnc4)cc3)cs2)n1`, for which the EC50 reads like this: (read-out: EC50) 0.068 µM; (read-out: pEC50 (converted)) 0.0692 µM.

As to `c1ccc(-c2cc(-c3csc(Nc4ccccn4)n3)on2)cc1`, the EC50 by setting is: (read-out: EC50) 0.6 µM; (read-out: pEC50 (converted)) 0.603 µM.

Regarding `Cc1cccc(Nc2nc(-c3ccc(-c4ccc(N(C)C)nc4)cc3)cs2)n1`, the EC50 is, setting by setting: (read-out: EC50) 0.069 µM; (read-out: pEC50 (converted)) 0.0692 µM.

Consider `COc1ccc(-c2ccc(-c3csc(Nc4cccc(C)n4)n3)cc2)cn1`, for which the EC50 (read-out: EC50) turned out to be 0.14 µM and the EC50 (read-out: pEC50 (converted)) was 0.141 µM.

Take `COc1ccc(-c2csc(Nc3ccc(C(F)(F)F)cn3)n2)cc1OC`: the EC50 is 2.53 µM (read-out: EC50) and 2.51 µM (read-out: pEC50 (converted)).

For `c1ccc2oc(-c3csc(Nc4ccc(-c5cnco5)cc4)n3)cc2c1`, the EC50 is 0.228 µM (read-out: EC50) and 0.229 µM (read-out: pEC50 (converted)).

In the case of `c1cc(-c2csc(Nc3ccc(-c4cnco4)cc3)n2)ccn1`, the EC50 (read-out: EC50) is 0.124 µM and the EC50 (read-out: pEC50 (converted)) was 0.123 µM.

With `Cc1ccc(Nc2nc(-c3ccncc3)cs2)nc1`, the EC50 runs as follows: (read-out: EC50) 1.57 µM; (read-out: pEC50 (converted)) 1.58 µM.

In the case of `NS(=O)(=O)c1ccc(Nc2nc(-c3ccc(O)c(O)c3)cs2)cc1`, the EC50 is 13.5 µM (read-out: EC50) and 13.5 µM (read-out: pEC50 (converted)).

As for `CC(=O)Nc1nc(-c2ccc(-c3ccccc3)cc2)cs1`, the EC50 by setting is: (read-out: EC50) 0.119 µM; (read-out: pEC50 (converted)) 0.12 µM.

Turning to `FC(F)(F)c1csc(Nc2ccc3ccccc3n2)n1`, the EC50 by setting is: (read-out: EC50) 8.66 µM; (read-out: pEC50 (converted)) 8.71 µM.

As to `COc1ccc(-c2csc(Nc3ccc(C)cn3)n2)cc1OC`, the EC50 was 0.79 µM (read-out: EC50) and 0.794 µM (read-out: pEC50 (converted)).

For the compound `Cc1cccc(Nc2nc(-c3ccc(-c4cc[n+]([O-])cc4)cc3)cs2)n1`, the EC50 is, setting by setting: (read-out: EC50) 0.559 µM; (read-out: pEC50 (converted)) 0.562 µM.

On to `COc1ccc(-c2csc(Nc3ccc4ccccc4n3)n2)cc1`, for which the EC50 was 0.34 µM (read-out: EC50) and 0.339 µM (read-out: pEC50 (converted)).

Take `Cc1ccc(Nc2nc(-c3ccccc3)cs2)nc1`: the EC50 (read-out: EC50) worked out at 7.88 µM and the EC50 (read-out: pEC50 (converted)) is 7.94 µM.

Consider `CC(=O)Nc1ccc(-c2csc(Nc3ccccn3)n2)cc1`, for which the EC50 was 8.5 µM (read-out: EC50) and 8.51 µM (read-out: pEC50 (converted)).

On to `COc1ccc(-c2csc(Nc3ccc(C)cn3)n2)c(OC)c1`, for which the EC50 (read-out: EC50) amounted to 3.13 µM and the EC50 (read-out: pEC50 (converted)) was 3.16 µM.

On to `CN(C)c1cccc(Nc2nc(-c3ccc(-c4ccccc4)cc3)cs2)n1`, for which the EC50 runs as follows: (read-out: EC50) 0.699 µM; (read-out: pEC50 (converted)) 0.692 µM.

Consider `Cc1cccc(Nc2nc(-c3cc(-c4ccccc4)no3)cs2)n1`, for which the EC50 is, setting by setting: (read-out: EC50) 0.82 µM; (read-out: pEC50 (converted)) 0.813 µM.

For the compound `Cc1cccc(Nc2nc(-c3ccc(O)cc3O)cs2)n1`, the EC50 was 3.9 µM (read-out: EC50) and 3.89 µM (read-out: pEC50 (converted)).

For `COCC(=O)Nc1nc(-c2ccc(-c3ccccc3)cc2)cs1`, the EC50 was 1.59 µM (read-out: EC50) and 1.58 µM (read-out: pEC50 (converted)).

Take `Cc1cccc(Nc2nc(-c3ccc(-c4ccncc4)cc3)cs2)n1`: the EC50 is 0.087 µM (read-out: EC50) and 0.0871 µM (read-out: pEC50 (converted)).

For the compound `CN(C)c1ccncc1-c1ccc(-c2csc(NC(=O)C3CC3)n2)cc1`, the EC50 by setting is: (read-out: EC50) 0.109 µM; (read-out: pEC50 (converted)) 0.11 µM.

`COCCOc1cc(-c2ccc(-c3csc(NC(=O)C4CC4)n3)cc2)ccn1`: the EC50 by setting is: (read-out: EC50) 1.31 µM; (read-out: pEC50 (converted)) 1.32 µM.

Take `Cc1cccc(Nc2nc(-c3ccc(-c4ccnc(N(C)C)c4)cc3)cs2)n1`: the EC50 is, setting by setting: (read-out: EC50) 0.123 µM; (read-out: pEC50 (converted)) 0.123 µM.

For `COc1ccc(-c2csc(Nc3ccc(C)cn3)n2)cc1`, the EC50 is 3.03 µM (read-out: EC50) and 3.02 µM (read-out: pEC50 (converted)).

Turning to `Cc1ccc(Nc2nc(-c3cc(-c4ccccc4)no3)cs2)nc1`, the EC50 reads like this: (read-out: EC50) 0.94 µM; (read-out: pEC50 (converted)) 0.933 µM.

For the compound `COc1ccc(-c2csc(Nc3ccccc3)n2)cc1OC`, the EC50 was 8.2 µM (read-out: EC50) and 8.13 µM (read-out: pEC50 (converted)).

Regarding `COc1ccc(-c2csc(NC(=O)c3ccc4ccccc4n3)n2)cc1OC`, the EC50 runs as follows: (read-out: EC50) 8.18 µM; (read-out: pEC50 (converted)) 8.13 µM.

Turning to `COc1ccc(NC(=O)c2csc(Nc3ccc(C)cn3)n2)cc1OC`, the EC50 (read-out: EC50) is 2.44 µM and the EC50 (read-out: pEC50 (converted)) was 2.45 µM.

`Cc1ccc(Nc2nc3c(s2)Cc2ccccc2-3)nc1`: the EC50 is, setting by setting: (read-out: EC50) 2.44 µM; (read-out: pEC50 (converted)) 2.45 µM.

`COc1ccc(-c2csc(Nc3ccncc3)n2)cc1OC`: the EC50 is 6.38 µM (read-out: EC50) and 6.46 µM (read-out: pEC50 (converted)).

(Values after ChEMBL document CHEMBL3994584, “Identification of novel fluorescent probes preventing PrPSc replication in prion diseases” (Eur J Med Chem, 2017).)
